Data set [1] relates to Heligmosomoides polygyrus. Put plainly: Mouse oral clearance was measured against Nematospiroides dubius. It counts as functional. Also noted: concentration or dose not given beside the values. A digest of the protocol: (§1)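 Mice experimentally infected with N. dubius (nematode) or H. nana (tapeworm) received the compound in the diet at 0.2%. Read-out is percent clearance of worms after oral dosing.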

Data set [2] relates to Ovis aries. As to the kind of experiment: Percent reduction in nematode fecal egg count was measured in sheep following 50 mg/kg p.o. It is filed as functional. Conditions: route oral.
A further data set deals with Rodentolepis nana. As to the kind of experiment: Mouse oral clearance was measured against Hymenolepiasis nana. It counts as functional. Also noted: concentration or dose not given beside the values. Summed up:
as §1

Data set [3] deals with Ovis aries. As to the kind of experiment: Percent reduction in fecal egg count was measured in sheep dosed at 25 mg/kg. It is filed as functional.
Data set [4] deals with Ovis aries. As to the kind of experiment: Percent reduction in fecal egg count was measured in sheep dosed at 58 mg/kg. It counts as functional.
Data set [5] concerns Ovis aries. As to the kind of experiment: Percent reduction in fecal egg count was measured in sheep dosed at 100 mg/kg. It counts as functional.
The subject of data set [6] is Heligmosomoides polygyrus. As to the kind of experiment: Titration of anthelmintic activity against Nematospiroides dubius in mice at 0.0125 concentration of diet. Conditions: in vivo, po. It is filed as ADME, organism-based. Summed up: (§2)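 Titration in mice experimentally infected with N. dubius, with the compound mixed into the diet at a series of levels. Read-out is nematode clearance.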

Data set [7] relates to Heligmosomoides polygyrus. As to the kind of experiment: Titration of anthelmintic activity against Nematospiroides dubius in mice at 0.025 concentration of diet. It is filed as ADME, organism-based. To be noted: in vivo, po. A digest of the protocol: as §2
For data set [8], the system named is Heligmosomoides polygyrus. Put plainly: Titration of anthelmintic activity against Nematospiroides dubius in mice at 0.2 concentration of diet. It counts as ADME, organism-based. To be noted: in vivo, po. Summed up: as §2
Data set [9] relates to Heligmosomoides polygyrus. As to the kind of experiment: Titration of anthelmintic activity against Nematospiroides dubius in mice at 0.1 concentration of diet. Conditions: in vivo, po. It counts as ADME, organism-based. Summed up: as §2
Data set [10] has as its system Heligmosomoides polygyrus. As to the kind of experiment: Titration of anthelmintic activity against Nematospiroides dubius in mice at 0.05 concentration of diet. It counts as ADME, organism-based. To be noted: in vivo, po. Summed up:
as §2

Data set [11] concerns Ovis aries. As to the kind of experiment: Percent reduction in fecal egg count was measured in sheep dosed at 50 mg/kg. It is filed as ADME, organism-based. Further details: dose 50 mg/kg. Conditions: in vivo.
The test system of data set [12] is Ovis aries. As to the kind of experiment: Percent reduction in fecal egg count was measured in sheep dosed at 44 mg/kg. It is filed as functional.

SMILES strings stand for the structures.

`S=C=Nc1ccc2oc(-c3ccncc3)nc2c1`: the Activity (in [1]; in the data set on Rodentolepis nana) was 0% each time. In the data set with Ovis aries [2], this compound displayed a Reduction of 40%.
For the compound `S=C=Nc1ccc2nc(-c3cccnc3)sc2c1.S=C=Nc1ccc2sc(-c3cccnc3)nc2c1`, the Activity in data set [1] is listed as 99%; in the data set on Rodentolepis nana it was 100%. The same compound displayed a Reduction in the data set on Ovis aries [2] of 99%.
Take `S=C=Nc1ccc2oc(-c3cccs3)nc2c1`: the Activity in [1] turned out to be 98%; with Rodentolepis nana, 0%.
Take `S=C=Nc1ccnc(-c2nc3ccccc3o2)c1`: the Activity (in data set [1]; in the data set on Rodentolepis nana) was 0% throughout. For the same compound, in the data set with Ovis aries [2], the Reduction is on record as 10%.
For the compound `S=C=Nc1ccc2oc(-c3ccc(CN4CCOCC4)o3)nc2c1`, the Activity (in data set [1]; in the data set on Rodentolepis nana) was 0% throughout.
On to `S=C=Nc1ccc2nc(-c3cccnc3)oc2c1.S=C=Nc1ccc2oc(-c3cccnc3)nc2c1`, for which the Reduction in the data set with Ovis aries [3] was found to be 94%.
On to `S=C=Nc1ccc2nc(-c3cccs3)oc2c1`, for which the Activity (in data set [1]; in the data set with Rodentolepis nana) was 0% in each case.
For `S=C=Nc1ccc2[nH]c(-c3ccccn3)nc2c1`, the figures for the Activity (in data set [1]; in the data set on Rodentolepis nana) were 0% and 100%, respectively. This compound also registered a Reduction with Ovis aries [2] of 100%.
In the data set with Ovis aries [4], `S=C=Nc1ccc2sc(-c3ccccn3)nc2c1` had a Reduction of 36%. The Activity in [1] is recorded as 20%; with Rodentolepis nana it was 50%.
`Cc1ccc(-c2nc3cc(N=C=S)ccc3o2)o1` yielded a Reduction in the data set with Ovis aries [5] of 97%. Further, the Activity in data set [1] is listed as 100%; in the data set on Rodentolepis nana it was 66%.
As for `S=C=Nc1ccc2oc(-c3ccco3)nc2c1`, the Activity in data set [6] came to 0%; in data set [7] it was 0%; in data set [8], 100%; in data set [9] it was 88%; in data set [10] it was 39%; in [1] it was 100%. In addition, in the data set on Rodentolepis nana, the Activity was 0%. In the data set with Ovis aries [5], this compound yielded a Reduction of 97%.
With `S=C=Nc1ccc2nc(-c3ccccn3)oc2c1.S=C=Nc1ccc2oc(-c3ccccn3)nc2c1`, the Activity in [1] is 0%; in the data set on Rodentolepis nana, 50%. In the data set on Ovis aries [2], the Reduction was 35%.
For `Cc1cc2oc(-c3ccccn3)nc2cc1N=C=S`, the Activity (in data set [1]; with Rodentolepis nana) was 0% in each case. This compound showed a Reduction in the data set with Ovis aries [2] of 90%.
In the case of `Cc1ccsc1-c1nc2cc(N=C=S)ccc2o1`, the Activity in data set [1] is on record as 78%; in the data set with Rodentolepis nana, 0%.
For the compound `S=C=Nc1ccc2nc(-c3ccccn3)sc2c1`, the Activity was 0% in [1] and 75% with Rodentolepis nana. In the data set with Ovis aries [2], this compound gave a Reduction of 65%.
Consider `Cn1cccc1-c1nc2cc(N=C=S)ccc2o1`, for which the Activity in data set [6] came out at 0%; in [7], 25%; in data set [8], 100%; in data set [9] it was 81%; in data set [10], 45%; in [1], 100%. The same compound had an Activity with Rodentolepis nana of 25%. The compound further gave a Reduction with Ovis aries [2] of 34%.
Compound `S=C=Nc1ccc2oc(-c3cccnc3)nc2c1` gave a Reduction in the data set on Ovis aries [11] of 69%.
Take `CN1CCN(c2ccc(-c3nc4cc(N=C=S)ccc4o3)cn2)CC1`: the Activity (in [1]; in the data set on Rodentolepis nana) was 0% throughout. Moreover, the Reduction with Ovis aries [2] turned out to be 0%.
The compound `S=C=Nc1ccc2nc(-c3cnccn3)oc2c1.S=C=Nc1ccc2oc(-c3cnccn3)nc2c1` registered an Activity in [1] of 0%. The compound also gave a Reduction with Ovis aries [2] of 93%.
`S=C=Nc1cc(Cl)c2oc(-c3cccnc3)nc2c1`: the Activity (in [1]; in the data set on Rodentolepis nana) was 0% in each case. This compound also displayed a Reduction in the data set with Ovis aries [2] of 0%.
With `S=C=Nc1ccc2sc(-c3cccnc3)nc2c1`, the Activity in [1] is on record as 58%; in the data set on Rodentolepis nana, 0%.
In the same order, the values of `CN1CCN(Cc2ccc(-c3nc4cc(N=C=S)ccc4o3)s2)CC1` are 0% and 0%.
In the data set on Ovis aries [12], `Cc1cc2nc(-c3cccnc3)oc2cc1N=C=S` showed a Reduction of 99%. In addition, the Activity (in data set [1]; with Rodentolepis nana) was 0% in each case.
With `S=C=Nc1cc(Cl)c2oc(-c3cccs3)nc2c1`, the Activity (in [1]; with Rodentolepis nana) was 0% throughout.
With `S=C=Nc1ccc2oc(-c3ccc(Cl)nc3)nc2c1`, the Activity (in data set [1]; in the data set with Rodentolepis nana) was 0% each time. Further, the Reduction in the data set on Ovis aries [2] is 97%.
Regarding `S=C=Nc1ccc2nc(-c3ccc(N4CCOCC4)nc3)oc2c1.S=C=Nc1ccc2oc(-c3ccc(N4CCOCC4)nc3)nc2c1`, the Activity (in data set [1]; with Rodentolepis nana) was 0% each time. Also, the Reduction with Ovis aries [2] is given as 27%.
For the compound `S=C=Nc1ccc2nc(-c3cccnc3)oc2c1`, the Activity came to 46% in data set [1] and 0% in the data set on Rodentolepis nana. In the data set on Ovis aries [2], this compound came in with a Reduction of 78%.
For `COc1cc2sc(-c3cccnc3)nc2cc1N=C=S` the same measures were 5%, 0% and 40%.
Consider `CN(C)c1ccc(-c2nc3cc(N=C=S)ccc3o2)cn1.CN(C)c1ccc(-c2nc3ccc(N=C=S)cc3o2)cn1`, for which the Activity (in [1]; with Rodentolepis nana) was 0% throughout.
As to `Cc1ccc(-c2nc3cc(N=C=S)ccc3o2)s1`, the Activity in data set [1] turned out to be 0%; in the data set with Rodentolepis nana, 33%.
For the compound `S=C=Nc1ccc2oc(-c3sccc3CN3CCOCC3)nc2c1`, the Activity (in data set [1]; in the data set on Rodentolepis nana) was 0% each time.
`S=C=Nc1ccc2oc(-c3ccc(CN4CCOCC4)s3)nc2c1`: the Activity was 0% in data set [1] and 66% in the data set on Rodentolepis nana.
For `Cn1cccc1-c1nc2cc(N=C=S)cc(Cl)c2o1` the same measures were 0% and 0%.
On to `S=C=Nc1ccc2oc(-c3ccccc3)nc2c1`, for which the figures for the Activity (in [1]; in the data set on Rodentolepis nana) were 60% and 0%, respectively. Also, in the data set on Ovis aries [2], the Reduction is recorded as 57%.
Consider `S=C=Nc1ccc2sc(-c3cccs3)nc2c1`, for which the results for the Activity (in [1]; in the data set on Rodentolepis nana) were 61% and 0%, respectively. In addition, the Reduction in the data set on Ovis aries [2] is 57%.
In the data set with Ovis aries [3], `Cc1cc2oc(-c3cccnc3)nc2cc1N=C=S` yielded a Reduction of 0%. Also, the values for the Activity (in [1]; with Rodentolepis nana) were 99% and 0%, respectively.
As to `S=C=Nc1cc(Cl)c2oc(-c3ccc(Cl)nc3)nc2c1`, the Activity (in data set [1]; in the data set with Rodentolepis nana) was 0% each time.
As to `CCN(CC)Cc1ccc(-c2nc3cc(N=C=S)ccc3o2)s1.Cl`, the Activity (in data set [1]; in the data set on Rodentolepis nana) was 0% each time.
For the compound `c1ccc2[nH]c(-c3cscn3)nc2c1` [THIABENDAZOLE], the Activity is 40% in [6], 47% in [7], 96% in data set [8] and 89% in data set [9].

These data come from ChEMBL document CHEMBL1122116, “Antiparasitic agents. 5. Synthesis and anthelmintic activities of novel 2-heteroaromatic-substituted isothiocyanatobenzoxazoles and benzothiazoles” (J Med Chem, 1982).
